Test results: ChEMBL document CHEMBL1122605, “Synthesis and evaluation of radioiodinated (E)-18-iodo-17-octadecenoic acid as a model iodoalkenyl fatty acid for myocardial imaging” (J Med Chem, 1984)
Several values for one entry are separate records, joined by “and”; a condition that tells them apart may be missing. Identical values can stand only once.

How the values were obtained:
Rattus norvegicus [1] = test: Distribution of the [125I]-labeled compound in heart tissue of female Fischer 344 rat 120 min after intravenous administration. Value in the parentheses is ratio of distribution in heart and blood; format: ADME, organism-based; conditions: in vivo, 2 h
Procedure, shortened: (§1)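 Radioiodinated ([125I]) fatty acid formulated in 6% bovine serum albumin solution (10% EtOH), passed through a 0.22-µm filter, injected into a lateral tail vein of female Fischer 344 rats. Tissues taken at set times post-injection; radioactivity expressed as percent injected dose/g tissue (mean, range), with heart:blood ratio calculated from heart and blood values.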

Rattus norvegicus [2] = test: Distribution of the [125I]-labeled compound in heart tissue of female Fischer 344 rat 5 min after intravenous administration. Value in the parentheses is ratio of distribution in heart and blood; format: ADME, organism-based; conditions: in vivo; procedure, shortened: as §1
Rattus norvegicus [3] = test: Distribution of the [125I]-labeled compound in liver of female Fischer 344 rat 2 hr after intravenous administration.; format: ADME, organism-based; conditions: in vivo
Procedure, shortened: (§2)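 Tissues were sampled at the stated times after injection. Radioactivity is expressed as mean (range) percent injected dose/g tissue. Heart:blood ratios were calculated from these tissue values.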

Rattus norvegicus [4] = test: Distribution of the [125I]-labeled compound in lungs of female Fischer 344 rat 30 min after intravenous administration.; format: ADME, organism-based, Lung; conditions: in vivo, 0.5 h; procedure, shortened: as §2
Rattus norvegicus [5] = test: Distribution of the [125I]-labeled compound in blood of female Fischer 344 rat 2 hr after intravenous administration.; format: ADME, organism-based; conditions: in vivo; procedure, shortened: as §2
Rattus norvegicus [6] = test: Distribution of the [125I]-labeled compound in thyroid of female Fischer 344 rat 4 hr after intravenous administration.; format: ADME, organism-based, Thyroid gland; conditions: in vivo; procedure, shortened: as §2
Rattus norvegicus [7] = test: Distribution of the [125I]-labeled compound in heart tissue of female Fischer 344 rat 4 hr after intravenous administration.; format: ADME, organism-based; conditions: in vivo; procedure, shortened: as §2
Rattus norvegicus [8] = test: Distribution of the [125I]-labeled compound in liver of female Fischer 344 rat 5 min after intravenous administration.; format: ADME, organism-based; conditions: in vivo; procedure, shortened: as §2
Rattus norvegicus [9] = test: Distribution of the [125I]-labeled compound in heart tissue of female Fischer 344 rat 5 min after intravenous administration.; format: ADME, organism-based; conditions: in vivo; procedure, shortened: as §2
Rattus norvegicus [10] = test: Distribution of the [125I]-labeled compound in liver of female Fischer 344 rat 1 hr after intravenous administration.; format: ADME, organism-based; conditions: in vivo; procedure, shortened: as §2
Rattus norvegicus [11] = test: Distribution of the [125I]-labeled compound in liver of female Fischer 344 rat 1 day after intravenous administration.; format: ADME, organism-based; conditions: in vivo, 24 h; procedure, shortened: as §2
Rattus norvegicus [12] = test: Distribution of the [125I]-labeled compound in kidney of female Fischer 344 rat 1 day after intravenous administration.; format: ADME, organism-based; conditions: in vivo, 24 h; procedure, shortened: as §2
Rattus norvegicus [13] = test: Ratio of the distribution of [125I]-labeled compound in heart/blood of female Fischer 344 rat 4 hr after intravenous administration.; format: ADME, organism-based; conditions: other tissue; procedure, shortened: as §2
Rattus norvegicus [14] = test: Ratio of the distribution of [125I]-labeled compound in heart/blood of female Fischer 344 rat 1 day after intravenous administration.; format: ADME, organism-based; conditions: other tissue, 24 h; procedure, shortened: as §2
Rattus norvegicus [15] = test: Distribution of the [125I]-labeled compound in lungs of female Fischer 344 rat 1 hr after intravenous administration.; format: ADME, organism-based, Lung; conditions: in vivo; procedure, shortened: as §2
Rattus norvegicus [16] = test: Distribution of the [125I]-labeled compound in blood of female Fischer 344 rat 4 hr after intravenous administration.; format: ADME, organism-based; conditions: in vivo; procedure, shortened: as §2
Rattus norvegicus [17] = test: Distribution of the [125I]-labeled compound in kidney of female Fischer 344 rat 30 min after intravenous administration.; format: ADME, organism-based; conditions: in vivo, 0.5 h; procedure, shortened: as §2
Rattus norvegicus [18] = test: Ratio of the distribution of [125I]-labeled compound in heart/blood of female Fischer 344 rat 1 hr after intravenous administration.; format: ADME, organism-based; conditions: other tissue; procedure, shortened: as §2
Rattus norvegicus [19] = test: Distribution of the [125I]-labeled compound in thyroid of female Fischer 344 rat 5 min after intravenous administration.; format: ADME, organism-based, Thyroid gland; conditions: in vivo; procedure, shortened: as §2
Rattus norvegicus [20] = test: Distribution of the [125I]-labeled compound in kidney of female Fischer 344 rat 2 hr after intravenous administration.; format: ADME, organism-based; conditions: in vivo; procedure, shortened: as §2
Rattus norvegicus [21] = test: Distribution of the [125I]-labeled compound in thyroid of female Fischer 344 rat 30 min after intravenous administration.; format: ADME, organism-based, Thyroid gland; conditions: in vivo, 0.5 h; procedure, shortened: as §2
Rattus norvegicus [22] = test: Distribution of the [125I]-labeled compound in blood of female Fischer 344 rat 1 day after intravenous administration.; format: ADME, organism-based; conditions: in vivo, 24 h; procedure, shortened: as §2
Rattus norvegicus [23] = test: Distribution of the [125I]-labeled compound in heart tissue of female Fischer 344 rat 1 day after intravenous administration.; format: ADME, organism-based; conditions: in vivo, 24 h; procedure, shortened: as §2
Rattus norvegicus [24] = test: Distribution of the [125I]-labeled compound in blood of female Fischer 344 rat 5 min after intravenous administration.; format: ADME, organism-based; conditions: in vivo; procedure, shortened: as §2
Rattus norvegicus [25] = test: Distribution of the [125I]-labeled compound in thyroid of female Fischer 344 rat 2 hr after intravenous administration.; format: ADME, organism-based, Thyroid gland; conditions: in vivo; procedure, shortened: as §2
Rattus norvegicus [26] = test: Distribution of the [125I]-labeled compound in blood of female Fischer 344 rat 1 hr after intravenous administration.; format: ADME, organism-based; conditions: in vivo; procedure, shortened: as §2
Rattus norvegicus [27] = test: Distribution of the [125I]-labeled compound in kidney of female Fischer 344 rat 1 hr after intravenous administration.; format: ADME, organism-based; conditions: in vivo; procedure, shortened: as §2
Rattus norvegicus [28] = test: Distribution of the [125I]-labeled compound in heart tissue of female Fischer 344 rat 1 hr after intravenous administration.; format: ADME, organism-based; conditions: in vivo; procedure, shortened: as §2
Rattus norvegicus [29] = test: Distribution of the [125I]-labeled compound in lungs of female Fischer 344 rat 1 day after intravenous administration.; format: ADME, organism-based, Lung; conditions: in vivo, 24 h; procedure, shortened: as §2
Rattus norvegicus [30] = test: Ratio of the distribution of [125I]-labeled compound in heart/blood of female Fischer 344 rat 5 min after intravenous administration.; format: ADME, organism-based; conditions: in vivo; procedure, shortened: as §2
Rattus norvegicus [31] = test: Distribution of the [125I]-labeled compound in thyroid of female Fischer 344 rat 1 hr after intravenous administration.; format: ADME, organism-based, Thyroid gland; conditions: in vivo; procedure, shortened: as §2
Rattus norvegicus [32] = test: Distribution of the [125I]-labeled compound in kidney of female Fischer 344 rat 5 min after intravenous administration.; format: ADME, organism-based; conditions: in vivo; procedure, shortened: as §2
Rattus norvegicus [33] = test: Distribution of the [125I]-labeled compound in lungs of female Fischer 344 rat 5 min after intravenous administration.; format: ADME, organism-based, Lung; conditions: in vivo; procedure, shortened: as §2
Rattus norvegicus [34] = test: Distribution of the [125I]-labeled compound in kidney of female Fischer 344 rat 4 hr after intravenous administration.; format: ADME, organism-based; conditions: in vivo; procedure, shortened: as §2
Rattus norvegicus [35] = test: Ratio of the distribution of [125I]-labeled compound in heart/blood of female Fischer 344 rat 2 hr after intravenous administration.; format: ADME, organism-based; conditions: other tissue; procedure, shortened: as §2
Rattus norvegicus [36] = test: Distribution of the [125I]-labeled compound in thyroid of female Fischer 344 rat 1 day after intravenous administration.; format: ADME, organism-based, Thyroid gland; conditions: in vivo, 24 h; procedure, shortened: as §2
Rattus norvegicus [37] = test: Distribution of the [125I]-labeled compound in heart tissue of female Fischer 344 rat 30 min after intravenous administration.; format: ADME, organism-based; conditions: in vivo, 0.5 h; procedure, shortened: as §2
Rattus norvegicus [38] = test: Distribution of the [125I]-labeled compound in heart tissue of female Fischer 344 rat 2 hr after intravenous administration.; format: ADME, organism-based; conditions: in vivo; procedure, shortened: as §2
Rattus norvegicus [39] = test: Distribution of the [125I]-labeled compound in blood of female Fischer 344 rat 30 min after intravenous administration.; format: ADME, organism-based; conditions: in vivo, 0.5 h; procedure, shortened: as §2
Rattus norvegicus [40] = test: Distribution of the [125I]-labeled compound in liver of female Fischer 344 rat 4 hr after intravenous administration.; format: ADME, organism-based; conditions: in vivo; procedure, shortened: as §2
Rattus norvegicus [41] = test: Distribution of the [125I]-labeled compound in liver of female Fischer 344 rat 30 min after intravenous administration.; format: ADME, organism-based; conditions: in vivo, 0.5 h; procedure, shortened: as §2

Compound `O=C(O)CCCCCCC[Te]CCCCCCC/C=C/I` has an Injected dose/g tissue (Rattus norvegicus [1]) of 3.9% and an Injected dose/g tissue (Rattus norvegicus [2]) of 4.8%.

`O=C(O)CCCCC[Te]CCCCCCCCC/C=C/I` gave an Injected dose/g tissue (Rattus norvegicus [1]) of 2.9% and an Injected dose/g tissue (Rattus norvegicus [2]) of 3.5%.

`O=C(O)CCCCCCCCCCC[Te]CCC/C=C/I` gave an Injected dose/g tissue (Rattus norvegicus [1]) of 1% and an Injected dose/g tissue (Rattus norvegicus [2]) of 1.5%.

For `O=C(O)CCC[Te]CCCCCCCCCCC/C=C/I`, the Injected dose/g tissue (Rattus norvegicus [1]) was 3.6% and the Injected dose/g tissue (Rattus norvegicus [2]) was 3.9%.

`O=C(O)CCCCCCCCC[Te]CCCCC/C=C/I` showed an Injected dose/g tissue (Rattus norvegicus [1]) of 3.8% and an Injected dose/g tissue (Rattus norvegicus [2]) of 3.1%.

Compound `O=C(O)CCCCCCCCCCCCCCC/C=C/I` has an Injected dose/g tissue (Rattus norvegicus [3]) of 4.04%, an Injected dose/g tissue (Rattus norvegicus [4]) of 1.03% and an Injected dose/g tissue (Rattus norvegicus [5]) of 0.28%. It also gave an Injected dose/g tissue (Rattus norvegicus [6]) of 153%, an Injected dose/g tissue (Rattus norvegicus [7]) of 0.94% and an Injected dose/g tissue (Rattus norvegicus [8]) of 8.65%. It also gave an Injected dose/g tissue (Rattus norvegicus [9]) of 3.17%, an Injected dose/g tissue (Rattus norvegicus [10]) of 4.83% and an Injected dose/g tissue (Rattus norvegicus [11]) of 0.6%. The Injected dose/g tissue (Rattus norvegicus [12]) was 0.32%, the Heart/blood ratio (Rattus norvegicus [13]) was 3.5 and the Heart/blood ratio (Rattus norvegicus [14]) was 4.8. The Injected dose/g tissue (Rattus norvegicus [15]) was 0.82%, the Injected dose/g tissue (Rattus norvegicus [16]) was 0.27% and the Injected dose/g tissue (Rattus norvegicus [17]) was 0.7%. For the same compound, the Heart/blood ratio (Rattus norvegicus [18]) was 7.6, the Injected dose/g tissue (Rattus norvegicus [19]) was 9.29% and the Injected dose/g tissue (Rattus norvegicus [20]) was 0.63%. The Injected dose/g tissue (Rattus norvegicus [21]) was 20.88%, the Injected dose/g tissue (Rattus norvegicus [22]) was 0.07% and the Injected dose/g tissue (Rattus norvegicus [23]) was 0.32%. The Injected dose/g tissue (Rattus norvegicus [24]) was 0.3%, the Injected dose/g tissue (Rattus norvegicus [25]) was 61% and the Injected dose/g tissue (Rattus norvegicus [26]) was 0.28%. It also gave an Injected dose/g tissue (Rattus norvegicus [27]) of 0.62%, an Injected dose/g tissue (Rattus norvegicus [28]) of 2.09% and an Injected dose/g tissue (Rattus norvegicus [29]) of 0.59%. For the same compound, the ratio (Rattus norvegicus [30]) was 10.6 and 6.7, the Injected dose/g tissue (Rattus norvegicus [31]) was 27.18% and the Injected dose/g tissue (Rattus norvegicus [32]) was 0.82%. It also gave an Injected dose/g tissue (Rattus norvegicus [33]) of 1.02%, an Injected dose/g tissue (Rattus norvegicus [34]) of 0.55% and a Heart/blood ratio (Rattus norvegicus [35]) of 6.6. The Injected dose/g tissue (Rattus norvegicus [36]) was 350%, the Injected dose/g tissue (Rattus norvegicus [37]) was 2.69% and the Injected dose/g tissue (Rattus norvegicus [38]) was 1.72%. It also gave an Injected dose/g tissue (Rattus norvegicus [39]) of 0.4%, an Injected dose/g tissue (Rattus norvegicus [40]) of 3.08% and an Injected dose/g tissue (Rattus norvegicus [41]) of 7.81%.
